Format in all cases: functional
The subject of test [1] is Staphylococcus epidermidis. As to the kind of experiment: Antibacterial activity against Staphylococcus epidermidis MTCC 435 by broth dilution method. In a few lines:
(§1)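 Broth dilution per NCCL standards; all phosphorus ylides and conjugated alkynes tested in vitro.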

The test system of the next test is Aspergillus niger. As to the kind of experiment: Antifungal activity against Aspergillus niger MTCC 344 at 100 ug/ml after 48 hrs by agar well diffusion method. Particulars: MTCC 344, 48 h, read-out: IZ. In a few lines:
(§2)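 Test samples and DMSO controls incubated at 27 °C for 48 h. Inhibition zone diameter measured in mm. Three to four replicates per treatment.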
(In general: In agar diffusion tests the substance spreads into inoculated agar from a disc or well.)

In another test the test system is Candida albicans. As to the kind of experiment: Antifungal activity against Candida albicans MTCC 227 at 100 ug/ml after 48 hrs by agar well diffusion method. Particulars: MTCC 227, 48 h, read-out: IZ. The gist of the method: as §2
The test system of the next test is Pseudomonas aeruginosa. In words: Antibacterial activity against Pseudomonas aeruginosa MTCC 741 by broth dilution method. The gist of the method: as §1
For orientation: Dilution methods test growth across graded concentrations, often in twofold steps.

The subject of another test is Saccharomyces cerevisiae. As to the kind of experiment: Antifungal activity against Saccharomyces cerevisiae MTCC 36 at 100 ug/ml after 48 hrs by agar well diffusion method. The following applies: MTCC 36, 48 h, read-out: IZ. The gist of the method:
as §2

The next test concerns Klebsiella pneumoniae. As to the kind of experiment: Antibacterial activity against Klebsiella pneumoniae MTCC 618 by broth dilution method. In a few lines: as §1
For another test, the system named is Escherichia coli. As to the kind of experiment: Antibacterial activity against Escherichia coli MTCC 443 by broth dilution method. The gist of the method: as §1
The subject of the next test is Staphylococcus aureus. As to the kind of experiment: Antibacterial activity against Staphylococcus aureus MTCC 96 by broth dilution method. In a few lines: as §1
The test system of the next test is Diutina rugosa. In words: Antifungal activity against Candida rugosa NCIM 3462 at 100 ug/ml after 48 hrs by agar well diffusion method. Particulars: NCIM 3462, 48 h, read-out: IZ. The gist of the method:
as §2

A further test has as its system Bacillus subtilis. In words: Antibacterial activity against Bacillus subtilis MTCC 441 by broth dilution method. The gist of the method:
as §1

A further test relates to Aspergillus flavus. In words: Antifungal activity against Aspergillus flavus MTCC 277 at 100 ug/ml after 48 hrs by agar well diffusion method. The following applies: MTCC 277, 48 h, read-out: IZ. The gist of the method: as §2

Converted amounts (≈) assume the structure as drawn.

One may read the MIC as the lowest concentration that inhibits growth of the organism. For the compound `CCOC(=O)C(C(=O)c1ccc(Cl)nc1)=P(c1ccccc1)(c1ccccc1)c1ccccc1`, the MIC (in test [1]; in the test on Pseudomonas aeruginosa; against Klebsiella pneumoniae; against Escherichia coli; against Staphylococcus aureus; against Bacillus subtilis) was over 150 µg/mL each time. Further, the zone of inhibition at 100 µg/mL in the test with Aspergillus niger, with Candida albicans, in the test on Saccharomyces cerevisiae, in the test with Diutina rugosa and in the test on Aspergillus flavus was 0 mm in each case.

Take `Cc1ccccc1C(=O)C(C#N)=P(c1ccccc1)(c1ccccc1)c1ccccc1`: the MIC (in [1]; with Pseudomonas aeruginosa; with Klebsiella pneumoniae; in the test on Escherichia coli; with Staphylococcus aureus; against Bacillus subtilis) was over 150 µg/mL in each case. The zone of inhibition at 100 µg/mL in the test on Aspergillus niger, in the test on Candida albicans, in the test on Saccharomyces cerevisiae, in the test with Diutina rugosa and with Aspergillus flavus was 0 mm in each case.

In the case of `N#CC(C(=O)c1cccnc1Cl)=P(c1ccccc1)(c1ccccc1)c1ccccc1`, the MIC (in test [1]; in the test on Pseudomonas aeruginosa; in the test with Klebsiella pneumoniae; with Escherichia coli; in the test on Staphylococcus aureus; in the test on Bacillus subtilis) was over 150 µg/mL throughout. For the same compound, the zone of inhibition at 100 µg/mL with Aspergillus niger, in the test with Candida albicans, in the test on Saccharomyces cerevisiae, in the test with Diutina rugosa and with Aspergillus flavus was 0 mm throughout.

In the case of `CCOC(=O)C(C(=O)c1cccnc1Cl)=P(c1ccccc1)(c1ccccc1)c1ccccc1`, the MIC (in test [1]; against Pseudomonas aeruginosa; in the test on Klebsiella pneumoniae; in the test with Escherichia coli; in the test with Staphylococcus aureus; in the test on Bacillus subtilis) was over 150 µg/mL in each case. The zone of inhibition at 100 µg/mL with Aspergillus niger, with Candida albicans, in the test with Saccharomyces cerevisiae, in the test with Diutina rugosa and in the test with Aspergillus flavus was 0 mm throughout.

In the case of `CCOC(=O)C(C(=O)c1cc(F)c(Cl)nc1Cl)=P(c1ccccc1)(c1ccccc1)c1ccccc1`, the MIC (in [1]; with Pseudomonas aeruginosa; in the test with Klebsiella pneumoniae; against Escherichia coli; in the test with Staphylococcus aureus; in the test on Bacillus subtilis) was over 150 µg/mL each time. The zone of inhibition at 100 µg/mL in the test with Aspergillus niger, with Candida albicans, with Saccharomyces cerevisiae, in the test on Diutina rugosa and in the test on Aspergillus flavus was 0 mm in each case.

`CC(C)OC(=O)C(C(=O)c1ccc(Cl)nc1)=P(c1ccccc1)(c1ccccc1)c1ccccc1`: the MIC (in test [1]; with Pseudomonas aeruginosa; with Klebsiella pneumoniae; against Escherichia coli; against Staphylococcus aureus; in the test on Bacillus subtilis) was over 150 µg/mL throughout. Further, the zone of inhibition at 100 µg/mL in the test on Aspergillus niger, in the test with Candida albicans, in the test on Saccharomyces cerevisiae, in the test with Diutina rugosa and in the test with Aspergillus flavus was 0 mm each time.

In the case of `CC(C)OC(=O)C(C(=O)c1ccco1)=P(c1ccccc1)(c1ccccc1)c1ccccc1`, the minimal inhibitory concentration (MIC) (in [1]; against Pseudomonas aeruginosa; with Klebsiella pneumoniae; against Escherichia coli; in the test on Staphylococcus aureus; against Bacillus subtilis) was over 150 µg/mL in each case. Further, the zone of inhibition at 100 µg/mL in the test with Aspergillus niger, with Candida albicans, in the test on Saccharomyces cerevisiae, with Diutina rugosa and in the test on Aspergillus flavus was 0 mm each time.

Take `CC(C)OC(=O)C(C(=O)c1cc(F)c(Cl)nc1Cl)=P(c1ccccc1)(c1ccccc1)c1ccccc1`: the MIC (in test [1]; in the test with Pseudomonas aeruginosa; in the test on Klebsiella pneumoniae; with Escherichia coli; in the test on Staphylococcus aureus; with Bacillus subtilis) was over 150 µg/mL throughout. Besides, the zone of inhibition at 100 µg/mL in the test on Aspergillus niger, in the test with Candida albicans, in the test with Saccharomyces cerevisiae, with Diutina rugosa and in the test with Aspergillus flavus was 0 mm throughout.

Consider `N#CC(C(=O)c1cc(F)c(Cl)nc1Cl)=P(c1ccccc1)(c1ccccc1)c1ccccc1`, for which the MIC (in test [1]; against Pseudomonas aeruginosa; against Klebsiella pneumoniae; against Escherichia coli; in the test with Staphylococcus aureus; in the test with Bacillus subtilis) was over 150 µg/mL each time. Also, the zone of inhibition at 100 µg/mL in the test on Aspergillus niger, in the test on Candida albicans, in the test with Saccharomyces cerevisiae, with Diutina rugosa and in the test with Aspergillus flavus was 0 mm throughout.

In the case of `CC(C)(C)C(=O)C(C#N)=P(c1ccccc1)(c1ccccc1)c1ccccc1`, the MIC (in test [1]; against Pseudomonas aeruginosa; in the test with Klebsiella pneumoniae; against Escherichia coli; against Staphylococcus aureus; in the test on Bacillus subtilis) was over 150 µg/mL in each case. Further, the zone of inhibition at 100 µg/mL in the test with Aspergillus niger, in the test with Candida albicans, in the test with Saccharomyces cerevisiae, in the test on Diutina rugosa and in the test on Aspergillus flavus was 0 mm throughout.

On to `N#CC(C(=O)c1ccco1)=P(c1ccccc1)(c1ccccc1)c1ccccc1`, for which the MIC (in [1]; in the test on Pseudomonas aeruginosa; against Klebsiella pneumoniae; against Escherichia coli; in the test on Staphylococcus aureus; in the test with Bacillus subtilis) was over 150 µg/mL throughout. Moreover, the zone of inhibition at 100 µg/mL with Aspergillus niger, with Candida albicans, with Saccharomyces cerevisiae, in the test with Diutina rugosa and in the test with Aspergillus flavus was 0 mm in each case.

As to `CCOC(=O)C(C(=O)C(C)(C)C)=P(c1ccccc1)(c1ccccc1)c1ccccc1`, the MIC (in [1]; against Pseudomonas aeruginosa; with Klebsiella pneumoniae; in the test with Escherichia coli; in the test with Staphylococcus aureus; with Bacillus subtilis) was over 150 µg/mL each time. The zone of inhibition at 100 µg/mL in the test on Aspergillus niger, in the test with Candida albicans, in the test on Saccharomyces cerevisiae, with Diutina rugosa and in the test on Aspergillus flavus was 0 mm throughout.

Turning to `CCOC(=O)C(C(=O)c1ccccc1C)=P(c1ccccc1)(c1ccccc1)c1ccccc1`, the MIC (in [1]; in the test with Pseudomonas aeruginosa; against Klebsiella pneumoniae; in the test with Escherichia coli; in the test with Staphylococcus aureus; against Bacillus subtilis) was over 150 µg/mL each time. The zone of inhibition at 100 µg/mL with Aspergillus niger, in the test on Candida albicans, with Saccharomyces cerevisiae, with Diutina rugosa and in the test with Aspergillus flavus was 0 mm in each case.

For `CC1(C)S[C@@H]2[C@H](NC(=O)Cc3ccccc3)C(=O)N2[C@H]1C(=O)O` [PENICILLIN G], the MIC worked out at 3.12 µg/mL (≈ 9.35 µM) in test [1]; 12.5 µg/mL (≈ 37.4 µM) in the test on Pseudomonas aeruginosa; 6.25 µg/mL (≈ 18.7 µM) against Klebsiella pneumoniae; 12.5 µg/mL (≈ 37.4 µM) in the test on Escherichia coli; 1.56 µg/mL (≈ 4.67 µM) with Staphylococcus aureus; 1.56 µg/mL (≈ 4.67 µM) against Bacillus subtilis.

For `CC(C)OC(=O)C(C(=O)C(C)(C)C)=P(c1ccccc1)(c1ccccc1)c1ccccc1`, the MIC (in test [1]; against Pseudomonas aeruginosa; in the test on Klebsiella pneumoniae; with Escherichia coli; against Staphylococcus aureus; with Bacillus subtilis) was over 150 µg/mL throughout. For the same compound, the zone of inhibition at 100 µg/mL in the test on Aspergillus niger, in the test with Candida albicans, in the test on Saccharomyces cerevisiae, in the test with Diutina rugosa and in the test on Aspergillus flavus was 0 mm each time.

On to `CN[C@@H]1[C@H](O[C@H]2[C@H](O[C@H]3[C@H](O)[C@@H](O)[C@H](N=C(N)N)[C@@H](O)[C@@H]3N=C(N)N)O[C@@H](C)[C@]2(O)C=O)O[C@@H](CO)[C@H](O)[C@H]1O` [STREPTOMYCIN], for which the MIC was determined as 3.12 µg/mL (≈ 5.37 µM) in test [1]; 1.56 µg/mL (≈ 2.69 µM) in the test on Pseudomonas aeruginosa; 3.12 µg/mL (≈ 5.37 µM) against Klebsiella pneumoniae; 6.25 µg/mL (≈ 10.7 µM) against Escherichia coli; 6.25 µg/mL (≈ 10.7 µM) against Staphylococcus aureus; 6.25 µg/mL (≈ 10.7 µM) in the test with Bacillus subtilis.

As for `N#CC(C(=O)c1ccc(Cl)nc1)=P(c1ccccc1)(c1ccccc1)c1ccccc1`, the MIC (in test [1]; in the test with Pseudomonas aeruginosa; in the test on Klebsiella pneumoniae; in the test with Escherichia coli; with Staphylococcus aureus; against Bacillus subtilis) was over 150 µg/mL throughout. The zone of inhibition at 100 µg/mL with Aspergillus niger, with Candida albicans, with Saccharomyces cerevisiae, in the test with Diutina rugosa and with Aspergillus flavus was 0 mm each time.
